TRPC4 agonist: activators of mouse TRPC4 channel. AID 2237. Q9QUQ5. B-score at 10 µM. 310,000 compounds, 0.49% hits. HEK293 TRPC4beta/mu-opioid, Fluo4 calcium fluorescence; stronger effect = higher value;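 active = B-score above 5 SD of library B-scores, and initial fluorescence ratio not above library mean plus 5 SD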;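 also: positive B-score marks a calcium rise read as TRPC4 activation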
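System: HEK293 cells stably co-expressing mouse TRPC4beta and mu-opioid receptor; Schedule: Fluo4 dye loading 45 min at room temperature, 110 s recording; Detection: Fluo4 fluorescence, kinetic; Evaluation: B-scored integrated calcium fluorescence ratio; Controls: buffer (low) and maximal DAMGO (high).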
TRPC6 activator: mouse TRPC6 channel activation | 310,000 compounds, 0.13% hits | AID 2550 | B-score at 10 µM | HEK293-TRPC6 membrane potential dye fluorescence; stronger effect = higher value;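 active = B-score of the integrated fluorescence ratio above library mean plus 3 SD, and starting fluorescence ratio within library mean plus 5 SD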;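 also: higher score means more depolarization so channel activation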
Target sequence (Q61143 whole entry, looked up): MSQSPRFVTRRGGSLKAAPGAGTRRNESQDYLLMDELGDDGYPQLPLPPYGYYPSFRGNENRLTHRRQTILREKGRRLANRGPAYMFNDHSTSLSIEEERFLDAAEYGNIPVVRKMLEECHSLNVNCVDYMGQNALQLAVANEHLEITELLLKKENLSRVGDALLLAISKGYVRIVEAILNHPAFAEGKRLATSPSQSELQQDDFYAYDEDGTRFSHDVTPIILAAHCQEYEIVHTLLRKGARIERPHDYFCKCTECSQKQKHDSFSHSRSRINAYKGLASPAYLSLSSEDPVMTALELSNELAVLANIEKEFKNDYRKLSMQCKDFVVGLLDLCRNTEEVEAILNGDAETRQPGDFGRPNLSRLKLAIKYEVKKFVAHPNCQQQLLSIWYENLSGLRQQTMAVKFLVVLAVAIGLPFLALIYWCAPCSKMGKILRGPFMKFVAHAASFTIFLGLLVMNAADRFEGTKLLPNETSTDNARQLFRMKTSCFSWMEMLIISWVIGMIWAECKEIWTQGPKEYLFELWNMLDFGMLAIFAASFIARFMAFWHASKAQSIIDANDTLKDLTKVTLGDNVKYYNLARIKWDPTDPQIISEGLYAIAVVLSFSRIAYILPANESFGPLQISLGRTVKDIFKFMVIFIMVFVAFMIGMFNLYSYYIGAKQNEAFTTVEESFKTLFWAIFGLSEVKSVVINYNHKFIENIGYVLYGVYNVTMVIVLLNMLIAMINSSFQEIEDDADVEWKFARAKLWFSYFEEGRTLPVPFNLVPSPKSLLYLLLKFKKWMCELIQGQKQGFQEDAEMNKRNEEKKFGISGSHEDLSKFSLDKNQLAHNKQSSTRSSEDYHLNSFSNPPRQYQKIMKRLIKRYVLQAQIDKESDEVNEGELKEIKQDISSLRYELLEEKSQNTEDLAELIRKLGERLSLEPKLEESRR
TRPC4 PAM: allosteric potentiators of mouse TRPC4 channel. Q9QUQ5. HEK293 TRPC4beta/mu-opioid, DAMGO EC20, Fluo-4 Ca2+ flux; stronger effect = higher value. B-score at 10 µM. 310,000 compounds, 0.42% hits. AID 2227;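 active = B-score of calcium response area above 5 SD of library B-scores, with initial fluorescence ratio within 5 SD of library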;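 also: B-score of integrated fluorescence ratio over time as area under calcium response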
TRPC4 block: TRPC4 (mouse) channel inhibition. HEK293 TRPC4beta/mu-opioid, DAMGO-evoked Fluo4 calcium flux; stronger effect = lower value. B-score at 10 µM. 300,000 compounds, 0.39% hits. AID 2247;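 active = B-score over 3 SD under the library average, no early fluorescence shift, positive overall ratio signal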
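Assay system: HEK293 cells with stable TRPC4beta plus mu-opioid receptor expression. Dosing: single dose. Measured by: Fluo4 Ca2+ flux fluorescence. Also added: DAMGO in two steps, submaximal then maximal. Read-out: B score from integrated Fluo4 fluorescence ratio.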
TRPC6 inh: mouse TRPC6 channel inhibition; Q61143; 310,000 compounds, 1.1% hits; HEK293-TRPC6, membrane potential dye, ACh-evoked depolarization; stronger effect = lower value; AID 2553; B-score at 10 µM;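 active = B-score under library mean minus 3 SD, initial fluorescence not abnormally high, positive integrated signal ratio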;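 also: B-score derived from integrated fluorescence ratio over the kinetic read; more negative B-score means stronger inhibition of depolarization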
TRPC4 sel inh 2: second check of whether TRPC6 inhibitors also affect mouse TRPC4; shares compounds with TRPC6 inh; inhibition, % at 10 µM; 920 compounds, 42% hits; HEK293 TRPC4/MOR, membrane potential dye fluorescence; channel activated by saturating DAMGO dose;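 active = compounds whose fluorescence signal differed from control wells by over 3 SD, either direction, in both duplicate plates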
TRPC4 spec: selectivity of TRPC6 inhibitors: effect on mouse TRPC4; activity change, negative = inhibition, % at 10 µM; 920 compounds, 61% hits; HEK293 TRPC4/mu-opioid, membrane potential fluorescence; AID 2777; shares compounds with TRPC6 inh;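 active = rise or fall in signal beyond 3 SD of buffer-only wells in both replicate plates, either sign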;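 also: integrated kinetic ratio of fluorescence range over baseline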
HEK293 MPD ctr 2-1: parental HEK293 nonspecific activity of TRPC6 inhibitors, second screen; signal change vs control, % at 10 µM; parental HEK293 membrane potential dye fluorescence; maximal acetylcholine challenge after compound addition; shares compounds with TRPC6 inh; AID 2779; 920 compounds, 31% hits;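 active = membrane potential signal moving either way by over 3 SD of the maximum-effect control, in both duplicate plates, meaning non-specific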
HEK293 MPD ctr-1: checks TRPC6 inhibitor effects in parental HEK293 cells; AID 2780; shares compounds with TRPC6 inh; membrane potential signal change, % at 10 µM; 920 compounds, 60% hits; parental HEK293 membrane potential dye fluorescence;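 active = membrane potential signal shifting up or down by more than 3 SD of buffer-only wells, on both duplicate plates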
HEK293 MPD ctr-2: counter-screen for TRPC6 modulators: effect in parental HEK293 cells; shares compounds with TRPC6 inh; membrane potential dye fluorescence; membrane potential signal change, % at 10 µM; 2,400 compounds, 51% hits; AID 488924;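 active = membrane potential signal moves up or down beyond 5 SD from buffer-only wells, on both duplicate plates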
HEK293 MPD ctr 2-2: second check of TRPC6 modulator effects in parental HEK293 cells; shares compounds with TRPC6 inh; membrane potential dye fluorescence; after compound, maximal acetylcholine stimulation; inhibition, % at 10 µM; 2,400 compounds, 14% hits; AID 488926;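 active = membrane potential signal drops by more than 5 SD from the mean control signal, in both duplicate plates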;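 also: plate controls were acetylcholine ECmax control wells for no effect and buffer only wells for full effect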
TRPC4/MOR mod: tests whether TRPC6 modulators also affect mouse TRPC4; shares compounds with TRPC6 inh; HEK293 TRPC4/mu-opioid, membrane potential fluorescence; percent change from control (negative = decrease, positive = increase), % at 10 µM; 2,400 compounds, 69% hits;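 active = membrane potential signal moved up or down beyond 5 SD of buffer control wells, in both duplicate plates, actives on both sides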;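 also: plate controls were assay buffer wells for no effect and DAMGO maximal-effect wells for full effect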
TRPC4/MOR inh 2: mouse TRPC4 off-target activity of TRPC6 modulators, second screen; shares compounds with TRPC6 inh; HEK293 TRPC4/mu-opioid, membrane potential dye fluorescence; stimulated with maximal-effect DAMGO; inhibition, % at 10 µM; 2,400 compounds, 55% hits; AID 488928;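 active = drop in membrane potential signal beyond 5 SD of the control wells in both duplicate plates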;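 also: TRPC4 counter screen for TRPC6 hits run under conditions tuned for TRPC6 not TRPC4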
TRPC6 inh conf: confirmation of mouse TRPC6 inhibitors; HEK293-TRPC6, membrane potential dye, ACh-evoked depolarization; AID 488960; 3,300 compounds, 43% hits; shares compounds with TRPC6 inh; inhibition, % at 10 µM;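 active = fluorescence ratio falls more than 5 SD below the full-stimulation control mean, in both duplicate runs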;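 also: integrated fluorescence ratio of peak minus minimum over baseline after agonist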
TRPC6 act conf: confirmation of mouse TRPC6 activators; HEK293-TRPC6 membrane potential dye fluorescence, FDSS; shares compounds with TRPC6 inh; activation, % at 10 µM; 2,800 compounds, 11% hits;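 active = ratio signal rise beyond 5 SD above unstimulated control wells' mean, seen in both duplicate runs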;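 also: plate controls were buffer EC0 wells for no effect and acetylcholine ECmax response for full effect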
Active calls of the source: *; i = inactive; . = no result given; + = active, no number. Compounds with a hit are over-represented: about 2.3% of the library has one in this group of screens.

SMILES | TRPC4 agonist | TRPC6 activator | TRPC4 PAM | TRPC4 block | TRPC6 inh | HEK293 MPD ctr-2 | HEK293 MPD ctr 2-2 | TRPC4/MOR mod | TRPC4/MOR inh 2 | TRPC6 inh conf | TRPC6 act conf | others
Cn1cc(CN2C[C@]3(C)C[C@H]2CC(C)(C)C3)c(-c2ccc3c(c2)OCCO3)n1 | i | i | i | i | i | . | . | . | . | . | .
O=C(OCC(=O)N1CCCc2ccccc21)c1ccc(C(F)(F)F)cc1 | i | i | i | i | i | . | . | . | . | . | .
CCCc1ncc(C(O)(c2ccccc2)c2ccc(C)cc2)n1C (centres undefined) | i | i | i | i | i | . | . | . | . | . | .
CSc1nnc2c3cc(F)ccc3n(C)c2n1 | i | i | i | i | i | . | . | . | . | . | .
CN(CCNC(=O)c1cc2c(=O)n(C)c3ccccc3c2n1C)Cc1ccccc1 | i | i | i | i | -5.25* | i | i | i | 55.5%* | i | i
O=C(CC1OC(=O)c2ccccc21)Nc1cccc(S(=O)(=O)N2CCCCCC2)c1 (centres undefined) | i | i | i | i | i | . | . | . | . | . | .
Cc1c(CN(C)C)c2c(n1C)C(=O)c1ccc(Br)cc1-2 | i | i | i | i | -11* | -177.5%* | 67.0%* | -31.5%* | 59.0%* | 66.5%* | i
CCOC(=O)c1cnc2c(C)cccc2c1NCc1ccco1 | i | i | i | i | i | . | . | . | . | . | .
CCCCCCCCCn1c2c(c(=N)c3c1CCC3)CCCC2 | i | i | i | i | i | . | . | . | . | . | .
O=C(CN1C(=O)C2C3CCC(C3)C2C1=O)OCC(=O)c1ccccc1 (centres undefined) | i | i | i | i | i | . | . | . | . | . | .
CN(C)CCNc1ccc(-c2nn(C)c(=O)c3ccccc23)cc1[N+](=O)[O-] | i | i | i | i | -5.19* | -133.5%* | i | -32.0%* | 77.5%* | 72.0%* | i
O=C(c1ccccc1)N(Cc1ccccc1)c1ccccn1 | i | i | i | i | i | . | . | . | . | . | .
CN(C)c1ccc(/C=C/C(=O)c2cccnc2)cc1 | i | 133* | i | i | i | + | + | 470.0%* | 159.5%* | . | 864.5%*
O=C(CCn1c(=O)[nH]c2ccsc2c1=O)N1CCN(c2ccc([N+](=O)[O-])cc2)CC1 | i | i | i | i | i | . | . | . | . | . | .
NC(=O)C[n+]1cccc2ccccc21 | i | i | i | i | i | . | . | . | . | . | .
CC(=O)Nc1ccc(CN2CCN(C3CCCC3)C(CCO)C2)cc1 (centres undefined) | i | i | i | i | -6.89* | . | . | . | . | i | i | TRPC4 sel inh 2=i;TRPC4 spec=i;HEK293 MPD ctr 2-1=i;HEK293 MPD ctr-1=i
CCCCCCn1cc(C(=O)OCC)c(=O)c2cc(F)c(F)cc21 | i | i | i | -6* | -5.07* | i | i | i | 45.5%* | i | i
COc1ccc(S(=O)(=O)N2CCC(N3CCN(Cc4ccccc4)CC3)CC2)cc1 | i | i | i | i | -5.31* | 134.0%* | i | 18.0%* | 32.5%* | 43.5%* | .
CCc1cc(=O)oc2cc(C)cc(OCC(=O)NC3CCN(Cc4ccccc4)CC3)c12 | i | i | i | i | -5.51* | -100.5%* | i | -26.0%* | 68.0%* | 40.0%* | i
COc1ccc(C(=O)O)cc1S(=O)(=O)Nc1ccccc1Cc1ccccc1 | i | i | i | i | i | . | . | . | . | . | .
Cc1ccc(S(=O)(=O)N2CCCOC2CNC(=O)C(=O)NCc2ccco2)cc1 (centres undefined) | i | i | i | i | i | . | . | . | . | . | .
FC(F)(F)c1ccc2c(c1)n(Cc1ccccc1)c1[n+]2CCCCC1 | i | i | i | i | -5.12* | i | i | i | i | i | i
Cc1ccc(S(=O)(=O)NC(CC(C)C)C(=O)NCC(C)(C)N2CCOCC2)cc1 (centres undefined) | i | i | i | i | i | . | . | . | . | . | .
c1ccc(CCc2nn3c(Cc4ccccc4)nnc3s2)cc1 | i | i | i | i | i | . | . | . | . | . | .
Cc1cc(=O)oc2c(C)c(OCC(=O)NCCCn3ccnc3)ccc12 | i | i | i | i | -6.56* | -192.0%* | i | -31.5%* | 30.0%* | i | i
SMILES | TRPC4 agonist | TRPC6 activator | TRPC4 PAM | TRPC4 block | TRPC6 inh | HEK293 MPD ctr-2 | HEK293 MPD ctr 2-2 | TRPC4/MOR mod | TRPC4/MOR inh 2 | TRPC6 inh conf | TRPC6 act conf | others
COc1ccc(C(C(=O)NC2CCCC2)N(CC2CCCO2)C(=O)Cn2nnc(-c3ccc(C)o3)n2)cc1 (centres undefined) | i | i | i | i | -6.19* | i | i | i | i | i | i
O=C(O)c1ccc(-c2ccc(/C=c3/sc4nc5ccccc5n4c3=O)o2)cc1Cl | 58* | 32.3* | 15* | i | i | 560.0%* | i | 112.5%* | i | i | 82.0%*
O=C(O)/C=C/c1cn(Cc2ccccc2Cl)nc1-c1ccccc1 | i | i | i | i | i | . | . | . | . | . | .
O=C(COc1ccccc1N1C(=O)C2C3C=CC(C3)C2C1=O)c1ccccc1 (centres undefined) | i | i | i | i | i | . | . | . | . | . | .
CCCCNCC(O)(c1ccc(Cl)cc1)c1ccc(Cl)cc1 | i | i | i | i | -5.02* | 120.5%* | i | 26.5%* | 47.0%* | i | .
CCOC(=O)c1[nH]c2ccccc2c1CCCN1C(=O)c2ccccc2C1=O | i | i | i | i | -6.88* | . | . | . | . | i | i | TRPC4 sel inh 2=i;TRPC4 spec=i;HEK293 MPD ctr 2-1=i;HEK293 MPD ctr-1=i

Screening results: PubChem, Johns Hopkins Ion Channel Center
